Assay results reported in ChEMBL document CHEMBL3868603, “Synthesis and evaluation of naphthyl bearing 1,2,3-triazole analogs as antiplasmodial agents, cytotoxicity and docking studies” (Bioorg Med Chem, 2017).

Legend:
Plasmodium falciparum [1] = test: Antiplasmodial activity against pyrimethamine-sensitive Plasmodium falciparum 3D7 infected in human erythrocytes incubated for 50 hrs by SYBR green 1 dye based fluorescence assay; type: functional, cell-based; details: 3D7, 50 h
How it was run: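 Parasites cultured in RPMI 1640 with 10% human serum, erythrocytes at 2% haematocrit, 37°C, 5% O2/5% CO2/90% N2; sorbitol-synchronized rings. DMSO stocks serially 2-fold diluted; 1% ring-infected erythrocytes at 4% haematocrit, 50 h. SYBR Green 1 lysis buffer, fluorescence Ex 485/Em 530; chloroquine (500 nM) background subtracted, normalized to DMSO (0.05%), nonlinear regression IC50; two independent experiments in duplicate.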

[2] = Cytotoxicity against HEK293 cells assessed as decrease in cell viability at 100 uM after 48 hrs by MTT assay; type: toxicity, cell-based; details: human, hek293, 48 h
How it was run: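 HEK-293 in MEM with 10% FBS, seeded 10,000 cells/well, 24 h at 37°C, 5% CO2; treated 1–100 µM in triplicate with DMSO control and doxorubicin reference, 48 h. MTT added 1 h, dried, DMSO dissolved, absorbance 562 nm; IC50 as 50% absorbance reduction versus control, mean ± SD of three independent experiments.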

Plasmodium falciparum [3] = test: Antiplasmodial activity against pyrimethamine-resistant Plasmodium falciparum Dd2 infected in human erythrocytes incubated for 50 hrs by SYBR green 1 dye based fluorescence assay; type: functional, cell-based; details: Dd2, 50 h
How it was run: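 Ring-stage sorbitol-synchronised parasites in RPMI 1640 with 10% human serum, 1% ring parasitaemia, 2% final haematocrit; compounds from DMSO stocks in 2-fold serial dilution; 37°C, 5% O2/5% CO2/90% N2, 50 h; lysis buffer with SYBR Green 1, fluorescence Ex 485/Em 530; chloroquine (500 nM) background subtracted, normalised to DMSO (0.05%) wells; nonlinear regression IC50; two independent experiments in duplicate.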

Plasmodium falciparum [4] = test: Inhibition of trophozoite stage of Plasmodium falciparum DHFR assessed as reduction in NADPH depletion at 50 uM incubated for 30 mins followed by NADPH addition measured for 30 mins at 15 secs interval by UV/Vis spectrophotometric analysis
How it was run: (§1)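 Soluble extract from saponin-isolated trophozoites (culture at 15-16% parasitaemia), freeze-thaw, sonication, centrifugation; protein by Bradford. 500 µg extract in 1 ml assay buffer with inhibitor or 0.05% DMSO, 30 min room temperature, spun to remove precipitate; 60 µM NADPH and 50 µM DHA added, A340 decrease read every 15 s for 30 min; slope by linear regression as percent of control, representative experiment.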

Plasmodium falciparum [5] = test: Potency index, ratio of pyrimethamine IC50 to compound IC50 for pyrimethamine-resistant Plasmodium falciparum Dd2 infected in human erythrocytes; type: functional
Plasmodium falciparum [6] = test: Inhibition of trophozoite stage of Plasmodium falciparum DHFR assessed as reduction in NADPH depletion at 25 uM incubated for 30 mins followed by NADPH addition measured for 30 mins at 15 secs interval by UV/Vis spectrophotometric analysis; how it was run: as §1

| SMILES | IC50 (Plasmodium falciparum [1]) | Activity [2] | IC50 (Plasmodium falciparum [3]) | inhibition (Plasmodium falciparum [4]) | Ratio IC50 (Plasmodium falciparum [5]) | inhibition (Plasmodium falciparum [6]) |
| --- | --- | --- | --- | --- | --- | --- |
| CC(C)n1cc(COc2ccc3ccccc3c2)nn1 | 43.5 µM | Non-Toxic | – | – | – | – |
| CCCn1cc(COc2ccc3cc(Br)ccc3c2)nn1 | 22.1 µM | Non-Toxic | 36.9 µM | – | – | – |
| CCCn1cc(COc2ccc3ccccc3c2)nn1 | 54.5 µM | Non-Toxic | – | – | – | – |
| CCc1nc(N)nc(N)c1-c1ccc(Cl)cc1 [PYRIMETHAMINE] | 0.047 µM | – | 34 µM | 25% | – | – |
| CC(C)Cn1cc(COc2ccc3cc(Br)ccc3c2)nn1 | 19.6 µM | Non-Toxic | 31 µM | – | 3 | 41% |
| CCCCCn1cc(COc2ccc3ccccc3c2)nn1 | 46.5 µM | Non-Toxic | – | – | – | – |
| O=[N+]([O-])c1ccc(Cn2cc(COc3ccc4ccccc4c3)nn2)cc1 | 39.6 µM | Non-Toxic | 41.6 µM | – | – | – |
| C=CCn1cc(COc2ccc3cc(Br)ccc3c2)nn1 | 21.2 µM | Non-Toxic | – | – | – | 13% |
| Brc1ccc2cc(OCc3cn(C4CCCC4)nn3)ccc2c1 | 27.3 µM | Non-Toxic | – | – | – | – |
| c1ccc2cc(OCc3cn(C4CCCC4)nn3)ccc2c1 | 39 µM | Non-Toxic | – | – | – | – |
| CCCCCn1cc(COc2ccc3cc(Br)ccc3c2)nn1 | 26.2 µM | Non-Toxic | – | – | – | – |
| CCn1cc(COc2ccc3ccccc3c2)nn1 | 97.5 µM | Non-Toxic | – | – | – | – |
| CC(C)n1cc(COc2ccc3cc(Br)ccc3c2)nn1 | 21 µM | Non-Toxic | 24 µM | – | 3 | – |
| O=C(O)CC[C@H](NC(=O)c1ccc(-n2cc(COc3ccc4cc(Br)ccc4c3)nn2)cc1)C(=O)O | 41.5 µM | Non-Toxic | – | – | – | – |
| c1ccc2cc(OCc3cn(CCN4CCOCC4)nn3)ccc2c1 | 80 µM | Non-Toxic | – | – | – | – |
| C=CCn1cc(COc2ccc3ccccc3c2)nn1 | 48.6 µM | Non-Toxic | – | – | – | – |
| CCn1cc(COc2ccc3cc(Br)ccc3c2)nn1 | 23.6 µM | Non-Toxic | 34.2 µM | – | – | – |
| CC(C)Cn1cc(COc2ccc3ccccc3c2)nn1 | 61.5 µM | Non-Toxic | – | – | – | – |
| O=[N+]([O-])c1ccc(Cn2cc(COc3ccc4cc(Br)ccc4c3)nn2)cc1 | 14.7 µM | Non-Toxic | 13.6 µM | – | 3 | – |
